Reference: ChEMBL document CHEMBL1131514, “A novel series of 6-methoxy-1H-benzotriazole-5-carboxamide derivatives with dual antiemetic and gastroprokinetic activities” (1998)

How the values were obtained:
Canis familiaris [1] = experiment: Antiemetic activity was evaluated in vivo by the suppression of apomorphine-induced emesis in dogs at oral dose of 1.0 mg/kg; type: functional, Canis lupus familiaris
Rattus norvegicus = experiment: Compound was tested for its effect on the gastric emptying rate of phenol red semisolid meal through the stomach at oral dose of 3.0 mg/kg in rats.; type: functional
Outline: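 Rats dosed orally at 3.0 mg/kg, with a 0.5% tragacanth control group. Gastric emptying of a phenol red semisolid meal was measured and expressed as percentage enhancement relative to the control group mean. Significance was tested against control.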

Canis familiaris [2] = experiment: Tested in vivo for effective dose required for suppression of apomorphine-induced emesis in dog […]; type: functional; settings: Canis lupus familiaris

CCOc1cc2[nH]nnc2cc1C(=O)NC1CCCCN(CC)C1 (stereo unspecified)
Antiemetic activity (Canis familiaris [1]): 15%
Gastric emptying (Rattus norvegicus): 18%

CCN1CCCCC(NC(=O)c2cc3nnn(C(C)C)c3cc2OC)C1 (stereo unspecified)
Antiemetic activity (Canis familiaris [1]): 94%
Gastric emptying (Rattus norvegicus): 16%

CCN1CCCCCCCC(NC(=O)c2cc3[nH]nnc3cc2OC)C1 (stereo unspecified)
Antiemetic activity (Canis familiaris [1]): 22%
Gastric emptying (Rattus norvegicus): 31%

CCN1CCCCCC(NC(=O)c2cc3[nH]nnc3cc2OC)C1 (stereo unspecified)
Antiemetic activity (Canis familiaris [1]): 100%
Gastric emptying (Rattus norvegicus): 21%
ED50 (Canis familiaris [2]): 0.19 mg/kg

CCN1CCCCC(NC(=O)c2cc3[nH]nnc3cc2OC)C1 (stereo unspecified)
Antiemetic activity (Canis familiaris [1]): 100%
Gastric emptying (Rattus norvegicus): 28%
ED50 (Canis familiaris [2]): 0.08 mg/kg

COc1cc2[nH]nnc2cc1C(=O)NC1CCCCN(C)C1 (stereo unspecified)
Antiemetic activity (Canis familiaris [1]): 46%
Gastric emptying (Rattus norvegicus): 20%

COc1cc2[nH]nnc2cc1C(=O)NC1CCCCN(C(C)C)C1 (stereo unspecified)
Antiemetic activity (Canis familiaris [1]): 15%
Gastric emptying (Rattus norvegicus): 31%

CCOc1cc(N)c(Cl)cc1C(=O)NCC1CN(Cc2ccc(F)cc2)CCO1 (stereo unspecified) [MOSAPRIDE]
Antiemetic activity (Canis familiaris [1]): 8%
Gastric emptying (Rattus norvegicus): 70%
ED50 (Canis familiaris [2]): > 10 mg/kg

CCN1CCCCC(NC(=O)c2cc3nnn(C)c3cc2OC)C1 (stereo unspecified)
Antiemetic activity (Canis familiaris [1]): 77%
Gastric emptying (Rattus norvegicus): 49%

CCN(CC)CCNC(=O)c1cc(Cl)c(N)cc1OC [METOCLOPRAMIDE]
Antiemetic activity (Canis familiaris [1]): 86%
Gastric emptying (Rattus norvegicus): 39%
ED50 (Canis familiaris [2]): 0.45 mg/kg

CCN1CCCC(NC(=O)c2cc3[nH]nnc3cc2OC)C1 (stereo unspecified)
Antiemetic activity (Canis familiaris [1]): 31%

CCN1CCCCC(NC(=O)c2cc3nnn(CC)c3cc2OC)C1 (stereo unspecified)
Antiemetic activity (Canis familiaris [1]): 89%
Gastric emptying (Rattus norvegicus): 31%

CCCn1nnc2cc(C(=O)NC3CCCCN(CC)C3)c(OC)cc21 (stereo unspecified)
Antiemetic activity (Canis familiaris [1]): 89%
Gastric emptying (Rattus norvegicus): 29%

CCN1CCCCCCC(NC(=O)c2cc3[nH]nnc3cc2OC)C1 (stereo unspecified)
Antiemetic activity (Canis familiaris [1]): 100%
Gastric emptying (Rattus norvegicus): 46%
ED50 (Canis familiaris [2]): 0.1 mg/kg

CCCN1CCCCC(NC(=O)c2cc3[nH]nnc3cc2OC)C1 (stereo unspecified)
Antiemetic activity (Canis familiaris [1]): 63%
Gastric emptying (Rattus norvegicus): 17%

CCN1CCCCC(NC(=O)c2ccc3[nH]nnc3c2OC)C1 (stereo unspecified)
Antiemetic activity (Canis familiaris [1]): 50%
Gastric emptying (Rattus norvegicus): 11%

O=c1[nH]c2ccccc2n1CCCN1CCC(n2c(=O)[nH]c3cc(Cl)ccc32)CC1 [DOMPERIDONE]
Antiemetic activity (Canis familiaris [1]): 100%
Gastric emptying (Rattus norvegicus): 0%
ED50 (Canis familiaris [2]): 0.02 mg/kg

CCN1CCCCC(NC(=O)c2cc3nnn(CC4CC4)c3cc2OC)C1 (stereo unspecified)
Antiemetic activity (Canis familiaris [1]): 74%
Gastric emptying (Rattus norvegicus): 34%
